What all share (assay type): functional
The test system of test [1] is Staphylococcus aureus. The experiment in a line: Antibacterial activity was determined against gram positive organism, Staphylococcus aureus UC76. The note with it: Staphylococcus aureus; read-out: MIC. A digest of the protocol:
(§1)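 MIC (µg/mL) by standard microtitration against a panel of 10 Gram-positive and Gram-negative organisms; values averaged from multiple experiments.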

The test system of test [2] is Streptococcus pyogenes. Nature of the test: The in vivo potency was determined in female charles river CD-1 mice infected with Streptococcus pyogenes after peroral administration. As to conditions: for ED50: Streptococcus pyogenes, po, read-out: PD50. A digest of the protocol:
(§2)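 Acute lethal systemic infection in female CD-1 mice, 16 mice per route; single dose given orally by gavage at the time of challenge; median protective dose (PD50, mg/kg) determined.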

For test [3], the system named is Bacteria. Nature of the test: MIC ratio measured as the mean MICs of gram-positive bacteria. A digest of the protocol: (§3)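 Geometric mean of the microtitration MICs (µg/mL) over the Gram-negative organisms, and separately over the Gram-positive organisms, of the 10-strain panel; individual MICs averaged from multiple experiments.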
The target in test [4] is DNA gyrase (Escherichia coli) (UniProt P0AES6+P0AES4). The experiment in a line: Minimum inhibitory concentration against Escherichia coli DNA-gyrase in supercoiling assay.
The subject of test [5] is Streptococcus pneumoniae. The experiment in a line: The in vivo potency was determined in female charles river CD-1 mice infected with Streptococcus pneumoniae after peroral administration. As to conditions: for ED50: Streptococcus pneumoniae, po, read-out: PD50. A digest of the protocol: as §2
Test [6] has as its system Streptococcus pyogenes. Nature of the test: The in vivo potency was determined in female charles river CD-1 mice infected with Streptococcus pyogenes after sc administration. As to conditions: Streptococcus pyogenes, sc; read-out: PD50. A digest of the protocol:
(§4)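 Acute lethal systemic infection in female CD-1 mice, 16 mice per route; single subcutaneous dose given at the time of challenge; median protective dose (PD50, mg/kg) determined.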

Test [7] relates to Staphylococcus aureus. Nature of the test: Antibacterial activity was determined against gram positive organism, Staphylococcus aureus H228. A digest of the protocol:
as §1

For test [8], the system named is Escherichia coli. Nature of the test: The in vivo potency was determined in female charles river CD-1 mice infected with Escherichia coli after peroral administration. As to conditions: Escherichia coli, po; read-out: PD50. A digest of the protocol:
as §2

The test system of another test is Klebsiella pneumoniae. Nature of the test: Antibacterial activity was determined against gram negative organism, Klebsiella pneumoniae MGH-2. The note with it: Klebsiella pneumoniae; read-out: MIC. A digest of the protocol:
as §1

The test system of test [9] is Escherichia coli. Nature of the test: Antibacterial activity was determined against gram negative organism, Escherichia coli vogel. As to conditions: Escherichia coli; read-out: MIC. A digest of the protocol: as §1
A further test has as its system Pseudomonas aeruginosa. Nature of the test: Antibacterial activity was determined against gram negative organism, Pseudomonas aeruginosa UI-18. A digest of the protocol:
as §1

Test [10] relates to Escherichia coli. Nature of the test: The in vivo potency was determined in female charles river CD-1 mice infected with Escherichia coli after sc administration. The note with it: Escherichia coli, sc; read-out: PD50. A digest of the protocol: as §4
Test [11] has as its system Streptococcus pneumoniae. The experiment in a line: The in vivo potency was determined in female charles river CD-1 mice infected with Streptococcus pneumoniae after sc administration. The note with it: for ED50: Streptococcus pneumoniae, sc, read-out: PD50. A digest of the protocol:
as §4

For test [12], the system named is Streptococcus pyogenes. The experiment in a line: Antibacterial activity was determined against gram positive organism, Streptococcus pyogenes C203. The note with it: Streptococcus pyogenes; read-out: MIC. A digest of the protocol: as §1
The subject of test [13] is Bacteria. Nature of the test: MIC ratio measured as the mean MICs of gram-negative bacteria. A digest of the protocol: as §3
Test [14] has as its system Streptococcus pneumoniae. Nature of the test: Antibacterial activity was determined against gram positive organism, Streptococcus pneumoniae SV-1. A digest of the protocol:
as §1

For the next test, the system named is Enterobacter cloacae. The experiment in a line: Antibacterial activity was determined against gram negative organism, Enterobacter cloacae MA2646. The note with it: Enterobacter cloacae; read-out: MIC.
Test [15] has as its system Bacteria. The experiment in a line: Antibacterial activity was determined against gram negative organism, Providencia rettgeri. M1771. A digest of the protocol: as §1
The next test relates to Enterococcus faecalis. Nature of the test: Antibacterial activity was determined against gram positive organism, Streptococcus faecalis MGH-2. As to conditions: Enterococcus faecalis; read-out: MIC. A digest of the protocol: as §1
[16] abbreviates: Staphylococcus aureus, read-out: MIC.
The mark [17] stands for this setting: Pseudomonas aeruginosa, read-out: MIC.
Setting [18] is: Streptococcus pneumoniae, read-out: MIC.

Converted amounts (≈) assume the structure as drawn.

This note sets out measurements from ChEMBL document CHEMBL1125826, “Synthesis and biological activity of 5-amino- and 5-hydroxyquinolones, and the overwhelming influence of the remote N1-substituent in determining the structure-activity relationship” (1991).

Consider `CCNCC1CCN(c2c(F)c(N)c3c(=O)c(C(=O)O)cn(C4CC4)c3c2F)C1` (stereo not drawn), for which the MIC with Staphylococcus aureus [1] was determined as 0.003 µg/mL (≈ 0.00738 µM); in test [4], 0.5 µg/mL (≈ 1.23 µM); with Staphylococcus aureus [7] (setting [16]), 0.013 µg/mL (≈ 0.032 µM); in the test with Klebsiella pneumoniae, 0.05 µg/mL (≈ 0.123 µM); in the test with Escherichia coli [9] it was 0.05 µg/mL (≈ 0.123 µM); in the test on Pseudomonas aeruginosa (setting [17]) it was 0.2 µg/mL (≈ 0.492 µM). Also, the MIC in the test on Streptococcus pyogenes [12] worked out at 0.013 µg/mL (≈ 0.032 µM); in the test on Streptococcus pneumoniae [14] (setting [18]), 0.003 µg/mL (≈ 0.00738 µM); with Enterobacter cloacae, 0.05 µg/mL (≈ 0.123 µM); with Bacteria [15] (Bacteria, read-out: MIC), 0.1 µg/mL (≈ 0.246 µM); in the test with Enterococcus faecalis, 0.025 µg/mL (≈ 0.0615 µM). The ED50 was 16 mg/kg with Streptococcus pyogenes [2]; 5 mg/kg in the test with Streptococcus pneumoniae [5]; 5 mg/kg in the test on Streptococcus pyogenes [6]; 16 mg/kg in the test with Escherichia coli [8]; 2 mg/kg in the test with Escherichia coli [10]; 3 mg/kg in the test on Streptococcus pneumoniae [11]. The “Geometric mean MIC over Gram-positive bacteria (µg/mL)” value in the test with Bacteria [3] came out at 0.0082. Further, the Geometric mean MIC over Gram-negative bacteria (µg/mL) in the test on Bacteria [13] was determined as 0.075.

Take `O=C(O)c1cn(C2CC2)c2c(F)c(N3CCNCC3)c(F)cc2c1=O`: the MIC with Staphylococcus aureus [1] amounted to 0.1 µg/mL (≈ 0.286 µM); in [4], 0.5 µg/mL (≈ 1.43 µM); with Staphylococcus aureus [7] (setting [16]), 0.4 µg/mL (≈ 1.15 µM); with Klebsiella pneumoniae, 0.05 µg/mL (≈ 0.143 µM); with Escherichia coli [9], 0.05 µg/mL (≈ 0.143 µM); in the test with Pseudomonas aeruginosa (setting [17]), 0.2 µg/mL (≈ 0.573 µM). The MIC in the test with Streptococcus pyogenes [12] amounted to 0.8 µg/mL (≈ 2.29 µM); in the test on Streptococcus pneumoniae [14] (setting [18]) it was 0.8 µg/mL (≈ 2.29 µM); with Enterobacter cloacae, 0.05 µg/mL (≈ 0.143 µM); with Bacteria [15] (Bacteria, read-out: MIC), 0.1 µg/mL (≈ 0.286 µM); in the test on Enterococcus faecalis, 0.4 µg/mL (≈ 1.15 µM). In addition, the ED50 in the test with Streptococcus pyogenes [2] was 59 mg/kg; with Streptococcus pneumoniae [5], 33 mg/kg; in the test on Streptococcus pyogenes [6], 29 mg/kg; in the test on Escherichia coli [8] it was 0.5 mg/kg; with Escherichia coli [10], 0.3 mg/kg; in the test with Streptococcus pneumoniae [11], 9 mg/kg. Besides, the “Geometric mean MIC over Gram-positive bacteria (µg/mL)” value in the test with Bacteria [3] is on record as 0.4. Also, in the test with Bacteria [13], the Geometric mean MIC over Gram-negative bacteria (µg/mL) was 0.076.

On to `CC1CN(c2c(F)c(N)c3c(=O)c(C(=O)O)cn(C4CC4)c3c2F)CCN1` (stereo not drawn), for which the MIC in the test on Staphylococcus aureus [1] was 0.025 µg/mL (≈ 0.0661 µM); in test [4], 1 µg/mL (≈ 2.64 µM); in the test with Staphylococcus aureus [7] (setting [16]), 0.05 µg/mL (≈ 0.132 µM); in the test on Klebsiella pneumoniae it was 0.025 µg/mL (≈ 0.0661 µM); in the test on Escherichia coli [9], 0.013 µg/mL (≈ 0.0344 µM); in the test on Pseudomonas aeruginosa (setting [17]), 0.4 µg/mL (≈ 1.06 µM). The MIC with Streptococcus pyogenes [12] is 0.2 µg/mL (≈ 0.529 µM); in the test on Streptococcus pneumoniae [14] (setting [18]), 0.05 µg/mL (≈ 0.132 µM); in the test on Enterobacter cloacae, 0.013 µg/mL (≈ 0.0344 µM); in the test with Bacteria [15] (Bacteria, read-out: MIC), 0.05 µg/mL (≈ 0.132 µM); in the test with Enterococcus faecalis, 0.1 µg/mL (≈ 0.264 µM). The ED50 in the test with Streptococcus pyogenes [2] came out at 20 mg/kg; with Streptococcus pneumoniae [5], 20 mg/kg; with Streptococcus pyogenes [6], 18 mg/kg; in the test on Escherichia coli [8], 0.5 mg/kg; in the test with Escherichia coli [10] it was 0.2 mg/kg; in the test with Streptococcus pneumoniae [11] it was 15 mg/kg. Besides, the “Geometric mean MIC over Gram-positive bacteria (µg/mL)” value in the test on Bacteria [3] is on record as 0.066. Moreover, in the test on Bacteria [13], the Geometric mean MIC over Gram-negative bacteria (µg/mL) worked out at 0.038.

Consider `NC1CCN(c2c(F)cc3c(=O)c(C(=O)O)cn(C4CC4)c3c2Cl)C1` (stereo in doubt; 1f-4) [CLINAFLOXACIN], for which the MIC in the test on Staphylococcus aureus [1] is 0.025 µg/mL (≈ 0.0683 µM); against Staphylococcus aureus [7], 0.1 µg/mL (≈ 0.273 µM); in the test with Klebsiella pneumoniae, 0.05 µg/mL (≈ 0.137 µM); with Escherichia coli [9] it was 0.025 µg/mL (≈ 0.0683 µM); in the test with Pseudomonas aeruginosa, 0.2 µg/mL (≈ 0.547 µM); in the test on Streptococcus pyogenes [12], 0.1 µg/mL (≈ 0.273 µM). Further, the MIC turned out to be 0.1 µg/mL (≈ 0.273 µM) in the test on Streptococcus pneumoniae [14], 0.025 µg/mL (≈ 0.0683 µM) in the test on Enterobacter cloacae, 0.1 µg/mL (≈ 0.273 µM) in the test with Bacteria [15] and 0.1 µg/mL (≈ 0.273 µM) in the test on Enterococcus faecalis. For the same compound, the PD50 was determined as 43 mg/kg with Streptococcus pyogenes [2], 97 mg/kg with Streptococcus pneumoniae [5] and 11 mg/kg in the test with Streptococcus pneumoniae [11]. The “Geometric mean MIC over Gram-positive bacteria (µg/mL)” value with Bacteria [3] is reported as 0.075. For the same compound, the ED50 in the test with Streptococcus pyogenes [6] worked out at 4 mg/kg; in the test with Escherichia coli [8], 3 mg/kg; in the test on Escherichia coli [10] it was 0.5 mg/kg.

Regarding `Nc1c(F)c(N2CCNCC2)c(F)c2c1c(=O)c(C(=O)O)cn2C1CC1`, the MIC stood at 0.013 µg/mL (≈ 0.0357 µM) in the test on Staphylococcus aureus [1]; 0.5 µg/mL (≈ 1.37 µM) in [4]; 0.05 µg/mL (≈ 0.137 µM) with Staphylococcus aureus [7] (setting [16]); 0.025 µg/mL (≈ 0.0686 µM) in the test with Klebsiella pneumoniae; 0.013 µg/mL (≈ 0.0357 µM) in the test with Escherichia coli [9]; 0.025 µg/mL (≈ 0.0686 µM) in the test with Pseudomonas aeruginosa (setting [17]). The MIC in the test with Streptococcus pyogenes [12] was found to be 0.1 µg/mL (≈ 0.274 µM); in the test on Streptococcus pneumoniae [14] (setting [18]), 0.05 µg/mL (≈ 0.137 µM); in the test with Enterobacter cloacae, 0.013 µg/mL (≈ 0.0357 µM); with Bacteria [15] (Bacteria, read-out: MIC) it was 0.05 µg/mL (≈ 0.137 µM); in the test on Enterococcus faecalis it was 0.05 µg/mL (≈ 0.137 µM). In addition, the ED50 with Streptococcus pyogenes [2] is 31 mg/kg; in the test on Streptococcus pneumoniae [5], 68 mg/kg; in the test on Streptococcus pyogenes [6], 23 mg/kg; in the test with Escherichia coli [8], 0.8 mg/kg; in the test with Escherichia coli [10], 0.2 mg/kg; with Streptococcus pneumoniae [11], 27 mg/kg. In addition, the “Geometric mean MIC over Gram-positive bacteria (µg/mL)” value with Bacteria [3] is on record as 0.044. The Geometric mean MIC over Gram-negative bacteria (µg/mL) with Bacteria [13] worked out at 0.022.
